Data: ChEMBL document CHEMBL4513216, “Probing the Open Global Health Chemical Diversity Library for Multistage-Active Starting Points for Next-Generation Antimalarials” (ACS Infect Dis, 2020)

Assay: Toxicity liver stage against HepG2, at 10uM
Type: cell-based
Set-up: test concentration 10 uM, cell line HepG2-A16-CD81EGFP
Conditions: human, HepG2-A16-CD81EGFP cells; read-out: INHIBITION
Procedure, shortened: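 Uninfected HepG2-A16-CD81EGFP cells, 3 × 10^3 per well, 1536-well, plated on prespotted compound at 10 μM final, parasite-free screening media added to match infected plates; puromycin 10 μM positive, DMSO 0.5% negative; run in parallel with 48 h PbLuc assay at 37 °C, 5% CO2; viability by CellTiter-Glo luminescence, normalized to controls.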

Point of comparison: `Cc1ccc(-n2ncc(C(=O)NC3CC(C)(C)NC(C)(C)C3)c2N)cc1`, cytotoxicity at 10 µM -4.2%. Against it:
- O=C(NCc1ccccn1)[C@@H]1COC[C@H]2CN(C3CCC3)C[C@H]21 — lower, -79.1%
- CN1CCN(c2ncccn2)CC1C(N)=O (stereo not given) — higher, 15.4%
- CC(C)(CNc1cccc(Cl)c1)NC(=O)C1CCCN(CC(N)=O)C1 (stereo not given) — higher, -1.46%
- CC(C)C(=O)N1CCN(Cc2cnn(C)c2)CC2(CC(=O)N(C)C2)C1 (stereo not given) — higher, 3.42%
- Cc1ccc(OC2CCN(C(=O)Cc3c(C)[nH]c(=O)[nH]c3=O)CC2)cc1 — higher, 6.45%
- O=C(NCCCNCC1CNc2ccnn2C1)c1ccccc1 (stereo not given) — higher, -1.48%
- NC(=O)Nc1cccc(CNC(=O)CCCc2ccccc2)c1 — lower, -10.1%
- COc1ccc(-n2cc3nc(N)[nH]cc-3c2=O)cc1Cl — higher, 17.7%
- CC(C)Oc1ncnc2c1CCN(c1cc(C(F)(F)F)ncn1)CC2 — higher, 19%
- OC(CN1CCOCC1)CN1CCc2c(ncn2C2CC2)C1 (stereo not given) — higher, 2.45%
- Cc1ccc(CN2CC[C@@H](N(C)C(C)C)[C@@H]2Cc2ccccc2)o1 — higher, -3.52%
- COc1ccc(CNCCC(=O)N2CCc3sccc3C2)cc1O — higher, 4.48%
- O=S(=O)(NC1CCCCC12OCCO2)c1cc(Cl)cc(Cl)c1 (stereo not given) — higher, 11.5%
- O=C(c1ccc2c(c1)[nH]c(=O)n2C1CCCC1)N1CCC1 — lower, -46.4%
- CCC(O)CN(Cc1cccc(C(=O)N(C)C)c1)c1ccccc1 (stereo not given) — higher, 0.503%
- Cc1nnc(CN2CCCC2c2cccc(Br)c2)o1 (stereo not given) — higher, -3.51%
- CC(C)Cc1nc(CN(C)c2cc(C(C)C)nc3ccnn23)no1 — higher, 3.61%
- COc1ccc(C(=O)NCC2CCCN(C3CCOCC3)C2)c(O)c1 (stereo not given) — higher, 5.21%
- COc1ccc(C(N)=O)cc1NCc1ncc(C(C)(C)C)o1 — lower, -8.2%
- Cc1nc(C)c(CNC(=O)N2CCc3ccccc3C2CO)s1 (stereo not given) — higher, 23.7%
- Cc1ccc(CNC(C)c2ccc(OCC(=O)NC3CC3)cc2)o1 (stereo not given) — higher, 2.07%
- Cc1nc(CN2CCCC(N(C)CCc3ccncc3)C2)no1 (stereo not given) — lower, -6.93%
- Cc1nc(C(=O)N[C@H]2COC[C@@H]2N2CCCCC2)cs1 — higher, 15.5%
- CC(C)CCn1nc2ccc(S(=O)(=O)N3CCOCC3)cn2c1=O — higher, -2.13%
- CN1CC[C@]2(CN(CC3CCOCC3)C[C@H]2c2ccccc2)C1=O — higher, -1.18%
- O=S(=O)(c1cc2ccccc2o1)N1CCCC1 — higher, 20.2%
- CCCN(C(=O)c1cnccn1)c1nc2c(s1)CCc1c-2cnn1C — lower, -16.7%
- COC(=O)CCNC(=O)c1cnc(Cc2ccc(F)cc2)s1 — lower, -5.87%
- O=C(c1cccnc1)N1CCc2c(COCC3CC3)cncc2C1 — lower, -77.2%
- Cc1cnn(C2CN(Cc3nnc(C4CC4)o3)C2)c1 — lower, -6.49%
- O=C(CN1C(=O)CCC1=O)NCCc1nc(C2CC2)cc(C(F)(F)F)n1 — higher, -2.02%
- O=C1CC[C@H]2[C@H](CCN2C(=O)C2CCCO2)N1Cc1ccncc1 (stereo not given in full) — higher, 0.898%
- NC(=O)CCSCc1cc(Br)cc2cccnc12 — lower, -7.68%
- O=C(NCc1nnc2n1CCCC2)N1CCc2ccccc2C1 — higher, 4.79%
- Cc1ccc2c(c1)OCCCC2NCc1nccn1Cc1ccccc1 (stereo not given) — lower, -9.4%
- Fc1cccc(CN2CCC3(CCN3c3ncccn3)C2)c1 (stereo not given) — higher, 15.3%
- COc1ccc(Br)c(NC(=O)NCc2ncnn2C)c1 — higher, 5.41%
- CC1=N[C@@]2(CC[C@@H]3CNC[C@@H]32)C(=O)N1CC(C)C — higher, 2.98%
- COc1ccc(CN(C)C(=O)NCc2c(C)cc(C)[nH]c2=O)cc1 — higher, -1.13%
- Cc1nc(C)c(S(=O)(=O)NC(=O)c2cccs2)s1 — higher, -0.837%
- CC1=N[C@@]2(CC[C@@H]3CN(S(=O)(=O)CC(C)C)C[C@@H]32)C(=O)N1CC1CC1 — lower, -66.6%
- CC(C)C(NC(=O)c1ccco1)C(=O)N1CCC2(CC1)OCCO2 (stereo not given) — higher, 6.05%
- CN(CC1Cc2ccccc2CN1C)C(=O)CSc1nccn1C (stereo not given) — lower, -10.8%
- CCOc1cccc2c1OCC(=O)N(c1ccc(N(C)C)cc1)C2 — higher, 4.28%
- Cc1ccccc1N1CCN(C(=O)c2cnc(N(C)C)nc2C)C(C)C1 (stereo not given) — higher, 15.3%
- COc1cccc(NC(=O)Cc2c(C)nc3c(c2C)c(=O)[nH]n3C)c1 — higher, 5.05%
- N#CCCN(Cc1ccco1)C(=O)Cc1ccc(-n2cnnn2)cc1 — higher, 3.23%
- CCn1ccc2ccnc(CC3CN(C(=O)c4ccc(F)cc4)C3)c21 — higher, -3.3%
- Cc1nnc([C@H]2C[C@H]3OCC[C@H]3N(S(=O)(=O)C3CC3)C2)o1 — higher, -4.11%
- CCc1cnc2c(c1Nc1ccccc1OC)c(=O)n(C)c(=O)n2C — higher, 6.87%
- CN(C)C(=O)c1cccc(NC(=O)Cc2cc(F)ccc2F)n1 — higher, -2.64%
- Cc1nc(C)n(CC2CCCN2c2ncnc3c2CCC3)n1 (stereo not given) — higher, 8.03%
- O=C1CCCN1CCCC(=O)N1CCCCC1c1ccc(F)cc1 (stereo not given) — lower, -43.2%
- COCCCC1CCCCN1Cc1cn2cc(C)ccc2n1 (stereo not given) — higher, 3.21%
- CCOc1ccc(-c2c(-c3ccccc3)ncn2C2CCNC2)cn1 (stereo not given) — lower, -51.9%
- CNC(=O)N1C[C@@H]2C[C@H](C(=O)Nc3ccccc3)[C@H](C1)O2 — higher, -2.24%
- Cc1noc(C)c1CN1CCn2c(CN3CCN(C)CC3)cnc2C1 — higher, 8.98%
- CCc1ccc(NC(=O)N2C[C@@H]3C[C@H](C(=O)NC(C)C)[C@H](C2)O3)cc1 — higher, -1.67%
- O=S(=O)(c1cccnc1)N1C[C@H]2CCC[C@@]2(COc2ccccn2)C1 — higher, 7.05%
- CS(=O)(=O)Cc1cccc(CNS(=O)(=O)c2ccc(F)c(F)c2)c1 — higher, 1.33%
- O=C(CNC(=O)C1CC1)Nc1c(F)cccc1Oc1ccccc1 — higher, 0.99%
- CCN(C)C(=O)c1cc(-c2cn(C(C)C)cn2)n2ccccc12 — higher, -1.16%
- COCCN1CCO[C@@H]2CN(C(=O)Cc3cccc(F)c3)CC[C@@H]2C1 — higher, 5.95%
- NC(=O)CCN(C(=O)c1cccc2c1OCO2)c1ccccc1 — lower, -16.5%
- O=C(C1CCCC1)N1CCC(Nc2ccncn2)CC1 — lower, -57.7%
- Cc1cccc(N2CC(c3nnc(N)s3)CC2=O)c1 (stereo not given) — higher, 3.79%
- c1cnn(C2CN(c3ncnc4[nH]ccc34)C2)c1 — higher, 1.87%
- CC(C)N1C(=O)C[C@H]2[C@@H]1CCN2C(=O)c1ccco1 — lower, -99%
- O=C(CSC1CCc2ccccc2NC1=O)Nc1ccc(CCO)cc1 (stereo not given) — higher, -3.77%
- CN1CCN(C2CCN(Cc3ccc(Cl)cc3)CC2)C1=O — higher, 7.9%
- CC(=O)c1cn(CCC(=O)N[C@H](C(=O)O)C(C)C)c2ccccc12 — higher, 8.86%
- Cc1nc(CCCNC(=O)c2cc(F)ccc2O)n[nH]1 — lower, -5.32%
- COCCOC(=O)N1CCC(c2nccn2CC2CC2)CC1 — higher, -2.08%
- COCc1c(Cl)cccc1NC(=O)NCc1cccc(N(C)C)n1 — higher, 0.217%
- O=C(COc1cccc(F)c1)N1C[C@H](CO)C[C@H](CN2CCCC2)C1 — higher, 1.76%
- CC1CCCN(c2ncc(C(=O)NCc3ccc(F)c(Cl)c3)c(N)n2)C1 (stereo not given) — higher, -2.83%
- CN(C)c1ccc(C(=O)N2CCCC2c2ccc(Cl)cc2)nn1 (stereo not given) — lower, -10.7%
- Cc1cc(C)n(CC2CN(Cc3ccc(C(N)=O)cc3)CCO2)n1 (stereo not given) — lower, -15.1%
- Cc1ncsc1CNC(=O)N(CCCO)C1CCc2ccccc21 (stereo not given) — lower, -9.99%
